Experimental data from article PMC5546011 (Journal of medicinal chemistry, 2017).
Entries after “also recorded” stand apart in the source; their conditions may differ. Where two headings read alike, the source gives them in different places.

Legend:
[1] = target: T1, human κ-opioid receptor (Homo sapiens, UniProt P41145); experiment: Inhibition of forskolin-induced cAMP accumulation, KOR; format: cell-based; settings: result in words
[2] = target: T1, human κ-opioid receptor; settings: result in words; cited from earlier work
[3] = system: mice; experiment: Warm-water tail-withdrawal assay; format: in vivo; settings: 50°C warm-water tail withdrawal, 2 mg/kg i.p.
[4] = system: mice; experiment: Intradermal formalin assay; format: in vivo
[5] = target: human δ-opioid receptor (Homo sapiens, UniProt P41143); experiment: Inhibition of forskolin-induced cAMP accumulation, DOR; format: cell-based
Sequence of human δ-opioid receptor (P41143 whole entry): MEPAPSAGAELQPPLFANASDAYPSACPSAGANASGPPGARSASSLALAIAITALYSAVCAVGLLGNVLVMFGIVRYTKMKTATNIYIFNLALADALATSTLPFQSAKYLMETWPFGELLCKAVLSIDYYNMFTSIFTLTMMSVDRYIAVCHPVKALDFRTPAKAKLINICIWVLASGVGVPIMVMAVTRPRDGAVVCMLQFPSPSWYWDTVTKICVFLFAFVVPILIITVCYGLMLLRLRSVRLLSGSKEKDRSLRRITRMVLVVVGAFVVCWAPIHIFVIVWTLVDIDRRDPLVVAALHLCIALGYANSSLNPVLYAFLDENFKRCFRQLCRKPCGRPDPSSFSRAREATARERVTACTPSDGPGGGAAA
Method in brief: (§1)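 CHO-K1 HitHunter cells stably expressing human δ- or μ-opioid receptor, kept in F-12 with 10% FBS, 1% penicillin/streptomycin/L-glutamine and 800 μg/mL Geneticin at 37 °C, 5% CO2. cAMP accumulation was normalised to vehicle and forskolin-only controls.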

[6] = Rat liver microsomal stability; settings: rat liver microsomes 0.25 mg/mL, 10 μM compound, no NADPH, 37°C; result in words
[7] = target: human μ-opioid receptor (Homo sapiens, UniProt P35372); experiment: Inhibition of forskolin-induced cAMP accumulation, MOR; format: cell-based
Sequence of human μ-opioid receptor (P35372 whole entry): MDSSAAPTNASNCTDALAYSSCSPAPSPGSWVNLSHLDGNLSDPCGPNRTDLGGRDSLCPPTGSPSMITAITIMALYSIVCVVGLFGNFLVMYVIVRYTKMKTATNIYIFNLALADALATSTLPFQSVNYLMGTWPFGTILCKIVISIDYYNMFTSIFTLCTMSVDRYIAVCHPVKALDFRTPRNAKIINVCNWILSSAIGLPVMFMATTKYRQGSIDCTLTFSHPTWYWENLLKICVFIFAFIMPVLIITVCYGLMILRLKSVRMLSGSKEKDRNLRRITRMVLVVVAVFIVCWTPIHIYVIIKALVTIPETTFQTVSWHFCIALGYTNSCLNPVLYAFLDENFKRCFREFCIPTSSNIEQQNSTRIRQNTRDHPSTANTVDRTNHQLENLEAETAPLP
Method in brief: as §1

[8] = 2% intradermal formalin, mice, i.p., vs vehicle/formalin controls
[9] = 2% intradermal formalin, mice, i.p., result in words
[10] = 2% intradermal formalin, mice, vs vehicle/formalin controls, result in words

T1 sequence (P41145 whole entry): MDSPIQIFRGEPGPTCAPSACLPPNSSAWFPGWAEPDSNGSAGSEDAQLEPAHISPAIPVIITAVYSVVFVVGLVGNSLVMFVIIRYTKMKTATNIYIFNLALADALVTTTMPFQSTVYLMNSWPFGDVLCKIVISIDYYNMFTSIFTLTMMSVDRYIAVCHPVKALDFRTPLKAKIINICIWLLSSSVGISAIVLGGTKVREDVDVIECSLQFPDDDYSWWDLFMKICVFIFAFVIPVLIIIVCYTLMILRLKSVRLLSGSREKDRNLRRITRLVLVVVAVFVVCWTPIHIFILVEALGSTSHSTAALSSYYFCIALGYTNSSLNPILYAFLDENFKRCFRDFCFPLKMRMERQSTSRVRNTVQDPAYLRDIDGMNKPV

Structure (SMILES)	time of significant analgesic effect compared to vehicle (%MPE time course) [3]	time of significant reduction of phase two pain [4, 8]	AUC of phase one (0-15 min) pain [4, 9]	AUC of phase two (15-60 min) pain [4, 9]	footpad edema at 60 min [4, 10]	percent remaining at 150 minutes, absence of NADPH [6]	further results
COC(=O)[C@@H]1CCC(=O)[C@H]2[C@@]1(C)CC[C@H]1C(=O)O[C@H](c3ccoc3)C[C@]21C [compound 11, Methyl (2S,4aR,6aR,7R,10aS,10bR)-2-(furan-3-yl)-6a,10b-dimethyl-4,10-dioxododecahydro-2H-benzo[f]isochromene-7-carboxylate]							KOR activity [1]: complete loss of KOR activity; also recorded: completely inactive
COC(=O)[C@@H]1C=C(OC(=O)c2ccccc2)C(=O)[C@H]2[C@@]1(C)CC[C@H]1C(=O)O[C@H](c3ccoc3)C[C@]21C [Kurkinorin]							KOR activity [2]: no KOR activity
COC(=O)[C@@H]1C[C@H](OC(C)=O)C(=O)[C@H]2[C@@]1(C)CC[C@H]1C(=O)O[C@H](c3ccoc3)C[C@]21C [compound 9, salvinorin A, reference compound]	5 to 30 min	20 to 50 min	significant reduction	significant reduction	significant reduction in edema		
COC(=O)[C@@H]1C[C@]2(CCC(=O)O2)C(=O)[C@H]2[C@@]1(C)CC[C@H]1C(=O)O[C@H](c3ccoc3)C[C@]21C [compound 14, Methyl (2S,4aR,6aR,7R,9R,10aS,10bR)-2-(furan-3-yl)-6a,10b-dimethyl-4,5′,10-trioxododecahydro-2H,3′H,4H-spiro[benzo[f]isochromene-9,2′-furan]-7-carboxylate]	10 to 30 min	20 to 45 min	not significantly different from vehicle	reduced phase two pain	significant reduction in edema	less metabolized than 9	EC50 [5]: > 10 µM; time of significant attenuation of phase one pain [4, 8]: 10 min; effect on formalin pain behavior after pre-treatment with nor-BNI ([4]; KOR antagonist nor-BNI 10 mg/kg s.c. 24 hours prior, result in words): prevented; EC50 [7]: > 10 µM
COc1ccc2c(c1)[C@]13CCCC[C@@H]1[C@H](C2)N(C)CC3 [dextromethorphan, dextromethorphan hydrobomide, reference compound]						not metabolized	
